Activity calls are given as the source filed them. The rule behind the calls is not given here. Peptide text beside a SMILES is read from it.
What was measured:
[1] = system: Pseudomonas aeruginosa; test: Synergistic antibacterial activity against Pseudomonas aeruginosa ATCC […] assessed as fractional inhibitory concentration incubated for 24 hrs in presence of tobramycin by checkerboard assay; assay type: functional
[2] = system: Cell membrane; test: Membrano-lytic activity against Escherichia coli assessed as change in morphology at 4 times MIC after 1 hr by SEM analysis; assay type: subcellular
Summary of the method: (§1)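 E. coli ATCC BAA-2452 from overnight culture, suspended at 10^7 CFU/mL in 10 mM PBS pH 7.4. […] Fixed in 4% glutaraldehyde in cacodylate buffer pH 7.4 for 3 h at 4 °C, ethanol-dehydrated, HMDS-dried, Au/Pd-coated, then imaged by FE-SEM.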

[3] = system: Staphylococcus aureus; test: Induction of resistance development in methicillin resistant Staphylococcus aureus ATCC BAA-1556 assessed as increase in MIC by microtiter plate reader assay; assay type: functional, organism-based
Summary of the method: (§2)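 Serial passage resistance assay with 2-fold microdilution MICs in 96-well plates. Each passage takes the well with the highest concentration still permitting growth, adjusts it to 0.5 McFarland, and dilutes it to a final 5 × 10^5 CFU/mL for the next passage. Eighteen passages; MIC recorded at each. Triplicate.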

[4] = system: Klebsiella pneumoniae; test: Antibacterial activity against Klebsiella pneumoniae ATCC 700603 after 24 hrs by microbroth dilution method; assay type: functional
[5] = system: Cell membrane; test: Membrano-lytic activity against Escherichia coli assessed as loss of membrane fluidity at 4 times MIC after 1 hr by SEM analysis; assay type: subcellular; summary of the method: as §1
[6] = system: Staphylococcus aureus; test: Synergistic antibacterial activity against methicillin resistant Staphylococcus aureus ATCC BAA-1556 fractional inhibitory concentration index incubated for 24 hrs in presence of levofloxacin by checkerboard assay; assay type: functional
Summary of the method: (§3)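 Checkerboard assay. Inoculum from an LB overnight culture at 0.5 McFarland, diluted 1/150 in MH media. […] Incubated 37 °C for 24 h. FICI = MIC combination/MIC alone summed over both agents. Triplicate.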

[7] = system: Escherichia coli; test: Induction of resistance development in Escherichia coli ATCC 25922 assessed as increase in MIC by microtiter plate reader assay; assay type: functional, organism-based
[8] = system: Klebsiella pneumoniae; test: Synergistic antibacterial activity against Klebsiella pneumoniae ATCC BAA-1705 fractional inhibitory concentration incubated for 24 hrs in presence of meropenem by checkerboard assay; assay type: functional
Summary of the method: (§4)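 Checkerboard assay in MH broth. Inoculum from an LB overnight culture set to 0.5 McFarland and diluted 1/150. […] Each agent was also titrated alone. Incubation 24 h at 37 °C. FIC = combination MIC/individual MIC; FICI = sum of the FICs. Triplicate.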

[9] = system: Pseudomonas aeruginosa; test: Synergistic antibacterial activity against Pseudomonas aeruginosa ATCC […] fractional inhibitory concentration index incubated for 24 hrs in presence of polymyxin B by checkerboard assay; assay type: functional
[10] = system: Klebsiella pneumoniae; test: Synergistic antibacterial activity against Klebsiella pneumoniae ATCC BAA-1705 fractional inhibitory concentration index incubated for 24 hrs in presence of meropenem by checkerboard assay; assay type: functional; summary of the method: as §4
[11] = system: Staphylococcus aureus; test: Synergistic antibacterial activity against methicillin resistant Staphylococcus aureus ATCC BAA-1556 assessed as fractional inhibitory concentration index incubated for 24 hrs in presence of tobramycin by checkerboard assay; assay type: functional; summary of the method: as §3
[12] = system: Staphylococcus aureus; test: Synergistic antibacterial activity against methicillin resistant Staphylococcus aureus ATCC BAA-1556 incubated for 24 hrs in presence of levofloxacin by checkerboard assay; assay type: functional; summary of the method: as §3
[13] = system: Cell membrane; test: Membrano-lytic activity against Escherichia coli assessed as membrane atrophy at 4 times MIC after 1 hr by SEM analysis; assay type: subcellular; summary of the method: as §1
[14] = system: Cell membrane; test: Membrano-lytic activity against methicillin resistant Staphylococcus aureus assessed as loss of membrane fluidity at 4 times MIC after 1 hr by SEM analysis; assay type: subcellular
[15] = system: Pseudomonas aeruginosa; test: Synergistic antibacterial activity against Pseudomonas aeruginosa ATCC […] fractional inhibitory concentration incubated for 24 hrs in presence of polymyxin B by checkerboard assay; assay type: functional
[16] = Therapeutic index, ratio of cytotoxicity against human HEKa to MIC for methicillin resistant Staphylococcus aureus
[17] = Membrano-lytic effect in bacterial inner membrane mimic DOPC/DOPG (7:3) large unilamellar vesicles assessed as calcein leakage at 50 ug/ml measured after 90 mins by multimode microplate reader assay; assay type: cell membranes; conditions: dose 50.0 µg/ml
Summary of the method: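 Calcein (70 mM) loaded into extruded 100 nm LUVs: DOPC:DOPG 7:3 (w/w) as the bacterial mimic, DOPC/cholesterol 10:1 (w/w) as the mammalian mimic. Free dye removed by gel filtration. Liposomes at 40 μM final lipid in PBS mixed 1:1 with peptide (5–50 μg/mL). Fluorescence (ex 490/em 520 nm) read every 10 min for 100 min; Triton X-100 defines 100% release. Triplicate.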

[18] = system: Staphylococcus aureus; test: Bactericidal activity against methicillin resistant Staphylococcus aureus assessed as reduction in bacterial cells by time kill assay; assay type: functional, organism-based; conditions: TDE = time-dependent effect
Summary of the method: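 Time-kill in Müller–Hinton media. […] Aliquots taken at 0–24 h, serially diluted and plated on MH agar. CFU counted after 24 h at 37 °C. Two independent experiments in triplicate.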

[19] = system: Staphylococcus aureus; test: Bactericidal activity against methicillin resistant Staphylococcus aureus assessed as reduction in bacterial cells at MIC after […] by time kill assay; assay type: functional; design: scale not given: the % may be the effect or the level left
[20] = system: Escherichia coli; test: Induction of resistance development in Escherichia coli ATCC BAA-2452 assessed as increase in MIC by microtiter plate reader assay; assay type: functional, organism-based; summary of the method: as §2
[21] = system: Pseudomonas aeruginosa; test: Synergistic antibacterial activity against Pseudomonas aeruginosa ATCC […] assessed as fractional inhibitory concentration index incubated for 24 hrs in presence of tobramycin by checkerboard assay; assay type: functional
[22] = system: Staphylococcus aureus; test: Synergistic antibacterial activity against methicillin resistant Staphylococcus aureus ATCC BAA-1556 fractional inhibitory concentration incubated for 24 hrs in presence of levofloxacin by checkerboard assay; assay type: functional; summary of the method: as §3
[23] = system: Escherichia coli; test: Bactericidal activity against Escherichia coli assessed as reduction in bacterial cells at 4 times MIC after 2 hrs by time kill assay; assay type: functional; design: scale not given: the % may be the effect or the level left
Summary of the method: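 Samples taken at time points from 0 to 24 h, serially diluted and plated on MH agar. CFU counted after 24 h at 37 °C. Untreated culture served as control. Two independent experiments in triplicate.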

[24] = system: Pseudomonas aeruginosa; test: Synergistic antibacterial activity against Pseudomonas aeruginosa ATCC […] incubated for 24 hrs in presence of polymyxin B by checkerboard assay; assay type: functional; summary of the method: as §3
[25] = system: Escherichia coli; test: Synergistic antibacterial activity against Escherichia coli ATCC 25922 fractional inhibitory concentration incubated for 24 hrs in presence of metronidazole by checkerboard assay; assay type: functional; summary of the method: as §4
[26] = system: Staphylococcus aureus; test: Synergistic antibacterial activity against methicillin resistant Staphylococcus aureus ATCC BAA-1556 fractional inhibitory concentration incubated for 24 hrs in presence of Ciprofloxacin by checkerboard assay; assay type: functional; summary of the method: as §3
[27] = system: Escherichia coli; test: Synergistic antibacterial activity against Escherichia coli ATCC 25922 fractional inhibitory concentration index incubated for 24 hrs in presence of metronidazole by checkerboard assay; assay type: functional; summary of the method: as §4
[28] = system: Escherichia coli; test: Synergistic antibacterial activity against Escherichia coli ATCC 25922 fractional inhibitory concentration index incubated for 24 hrs in presence of Ciprofloxacin by checkerboard assay; assay type: functional; summary of the method: as §4
[29] = system: Escherichia coli; test: Synergistic antibacterial activity against Escherichia coli ATCC 25922 fractional inhibitory concentration incubated for 24 hrs in presence of Ciprofloxacin by checkerboard assay; assay type: functional; summary of the method: as §4
[30] = system: Staphylococcus aureus; test: Synergistic antibacterial activity against methicillin resistant Staphylococcus aureus ATCC BAA-1556 fractional inhibitory concentration incubated for 24 hrs in presence of polymyxin B by checkerboard assay; assay type: functional; summary of the method: as §3
[31] = system: Escherichia coli; test: Synergistic antibacterial activity against Escherichia coli ATCC 25922 fractional inhibitory concentration incubated for 24 hrs in presence of meropenem by checkerboard assay; assay type: functional; summary of the method: as §3

## N=C(N)NCCC[C@@H]1NC(=O)[C@H](CCCNC(=N)N)NC(=O)[C@H](CCCNC(=N)N)NC(=O)[C@H](Cc2c[nH]c3ccccc23)NC(=O)[C@H](Cc2c[nH]c3ccccc23)NC(=O)[C@H](Cc2c[nH]c3ccccc23)NC(=O)[C@H](Cc2c[nH]c3ccccc23)NC(=O)[C@H](CCCNC(=N)N)NC(=O)[C@H](CCCNC(=N)N)NC1=O
[1]
  FIC: 0.25
[2]
  Activity: Active
[3]
  Activity: inactive
[4]
  MIC: > 64 µg/mL
[5]
  Activity: Active
[6]
  fractional inhibitory concentration index (FICI): 0.5
[7]
  Activity: inactive
[8]
  FIC: 0.25
[9]
  fractional inhibitory concentration index (FICI): 0.375
[10]
  fractional inhibitory concentration index (FICI): 0.5
[11]
  fractional inhibitory concentration index (FICI): 0.5
[12]
  MIC: 1 µg/mL
[13]
  Activity: Active
[14]
  Activity: Active
[15]
  FIC: 0.125
[16]
  TI: 63
[17]
  Activity: 100%
[18]
  Activity: Tde
[19]
  Activity: 100%
[20]
  Activity: inactive
[21]
  fractional inhibitory concentration index (FICI): 0.5
[22]
  FIC: 0.25
[23]
  Activity: 100%
[24]
  MIC: 0.125 µg/mL

## N=C(N)NCCC[C@@H]1NC(=O)[C@H](CCCNC(=N)N)NC(=O)[C@H](CCCNC(=N)N)NC(=O)[C@H](CCCNC(=N)N)NC(=O)[C@H](Cc2c[nH]c3ccccc23)NC(=O)[C@H](Cc2c[nH]c3ccccc23)NC(=O)[C@H](Cc2c[nH]c3ccccc23)NC(=O)[C@H](Cc2c[nH]c3ccccc23)NC(=O)[C@H](CCCNC(=N)N)NC(=O)[C@H](CCCNC(=N)N)NC1=O (cyclo(RRRRRRWWWW))
[25]
  FIC: 0.125
[26]
  FIC: 0.25
[27]
  fractional inhibitory concentration index (FICI): 0.625
[28]
  fractional inhibitory concentration index (FICI): 0.375
[29]
  FIC: 0.125
[30]
  FIC: 0.063
[31]
  FIC: 0.125
